Published values gathered from unrelated publications.
Each line is one published result; the experiments were not run side by side.

SMILES	assay	system	conditions	measurement	result
COc1ccc2nccc(N3CCc4c(cc(Cn5ccnc5)cc4-c4cn(C)nc4C(F)(F)F)C3=O)c2c1	–	male CD-1 mouse, plasma	intravenous, 3 mg/kg	C0	3430 ng/mL
C=CC(=O)Nc1cc(Nc2nccc(Nc3cc(Cl)c(F)cc3C(C)(C)O)n2)c(OC)cc1N1CC[C@@H](N(C)C)C1	–	beagle dog, plasma	intravenous, 1 mg/kg	clearance	30.9 mL/min/kg
CC(C)Oc1c(NC(=O)c2ccc(NC(=O)[C@H](CC(N)=O)NC(=O)c3ccc(NC(=O)c4ccc(C#N)cc4)cc3)cc2)ccc(C(=O)Nc2ccc(C(=O)O)cc2)c1O	–	male CD-1 mouse, plasma	intravenous, 5 mg/kg, single dose	C0	2940 ng/mL
CC(C)(C)c1ccc(O)c(CN(Cc2cc(C(C)(C)C)ccc2O)C2CCC(NC(N)=O)CC2)c1 (stereo not shown)	–	male C57BL/6 mouse, plasma	intraperitoneal, 5 mg/kg, single dose	clearance	15.7 mL/min/kg
CC[C@@H]1CN(C(=O)NCC(F)(F)F)C[C@@H]1c1cnc2cnc3[nH]ccc3n12	–	beagle dog, plasma	oral, 1 mg/kg, single dose	CL/F	29.3 mL/min/kg
CCn1c(=O)c(-c2cc(NC(=O)Nc3ccccc3)c(F)cc2Br)cc2cnc(NC)cc21	–	beagle dog, plasma	oral, 5 mg/kg, single dose	CL/F	21 mL/min/kg
COc1ccc2nc(-c3ccccn3)c(N(C)c3ccc(F)cc3)n2c1	–	male CD-1 mouse, plasma	oral, 50 mg/kg, fasted	CL/F	917 mL/min/kg
COc1cc2c3c(n(CCCN4CCOCC4)c(=O)c2cc1OC)-c1cc2c(cc1C3=O)OCO2	–	male beagle dog, plasma	intravenous, 100 mg/m², infusion	Cmax	461 ng/mL
COc1ccnc(CNC(=O)c2cn(Cc3ccc(Cn4ccccc4=O)cc3)nc2C(F)(F)F)c1F	–	male beagle dog, plasma	oral, 1 mg/kg	Cmax	200 ng/mL
C[C@@H]1[C@H](O)[C@@H](C)/C=C/C=C/C=C/C=C/C=C/C=C/C=C/[C@H](O[C@@H]2O[C@H](C)[C@@H](O)[C@H](N)[C@@H]2O)C[C@@H]2O[C@](O)(C[C@@H](O)C[C@@H](O)[C@H](O)CC[C@@H](O)C[C@@H](O)CC(=O)O[C@H]1C)C[C@H](O)[C@H]2C(=O)O	haemolysis	rabbit	64 µg/mL, 1 h	haemolysis	100%
Cc1ccc2cncc(N3CCc4c(cc(Cn5ccnc5)cc4-c4cn(C)nc4C(F)(F)F)C3=O)c2c1	–	male CD-1 mouse, plasma	intravenous, 3 mg/kg	C0	5480 ng/mL
C=CC(=O)N1CC2CC(n3nc(-c4ccc(C(=O)Nc5ccccn5)cc4)c4c(N)ncnc43)CC2C1 (stereo not shown)	–	male Wistar rat, plasma	oral, 100 mg/kg	Tmax	4 h
CCc1cc(C(=O)NC)c2nccc(N3CCc4c(cc(Cn5ccnc5)cc4-c4cn(C)nc4C(F)(F)F)C3=O)c2c1	–	male Sprague-Dawley rat, plasma	oral, 100 mg/kg, single dose	Tmax	1.3 h
CC[C@H](C)[C@@H]1NC(=O)[C@@](C)(NC(=O)[C@H](CCCNC(=N)N)NC(=O)[C@H](CC(C)C)NC(=O)[C@@H](NC(=O)[C@H](CCC(N)=O)NC(=O)[C@H](CC(C)C)NC(C)=O)[C@@H](C)O)CCCC=CCCC[C@@](C)(C(=O)N[C@@H](CC(C)C)C(=O)N[C@@H](Cc2ccc3ccccc3c2)C(N)=O)NC(=O)[C@H](CCCNC(=N)N)NC(=O)[C@H](CCC(N)=O)NC1=O	–	male BALB/c mouse, plasma	intravenous, 10 mg/kg	clearance	0.713 mL/min/kg
COc1cc(OC)c2nccc(N3CCc4c(cc(Cn5ccnc5)cc4-c4cn(C)nc4C(F)(F)F)C3=O)c2c1	–	male CD-1 mouse, plasma	intravenous, 3 mg/kg	C0	1600 ng/mL
C#Cc1cnc2nc(O)n(C(CC)CC)c2n1	–	male beagle dog, plasma	intravenous, 1 mg/kg	clearance	4.3 mL/min/kg
